Experimental findings from ChEMBL document CHEMBL1770142, “Improvement of the synthesis and pharmacokinetic properties of chromenotriazolopyrimidine MDM2-p53 protein-protein inhibitors” (Bioorg Med Chem Lett, 2011) are described below.

Data set [1] can be described thus: Volume of distribution at steady state in rat at 0.5 mg/kg, iv. It counts as ADME, organism-based. Also noted: dose 0.5 mg/kg, route intravenous. The settings on record: in vivo, read-out: Vdss. A digest of the protocol:
(§1)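 Rat PK: intravenous 0.5 mg/kg in 100% DMSO; oral 2.0 mg/kg in 0.5% methylcellulose/1% Tween 80/98.5% water. Plasma profiles give MRT, Vdss and CL from the iv arm and F from the oral arm.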

Data set [2] in a line: Oral bioavailability in rat at 2 mg/kg. It counts as ADME, organism-based. The settings on record: in vivo. The method in brief:
as §1

Data set [3] can be described thus: Mean residence time in rat at 0.5 mg/kg, iv. The class given is ADME, organism-based. Also noted: dose 0.5 mg/kg, route intravenous. The settings on record: in vivo. A digest of the protocol:
as §1

A short description of data set [4]: Solubility of the compound in phosphate buffer saline. The class given is physicochemical.
A short description of data set [5]: Mean residence time in rat at 2 mg/kg, iv. The settings on record: in vivo. More on the design: dose 2 mg/kg, route intravenous. The class given is ADME, organism-based. The method in brief: (§2)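 Rats dosed intravenously at 2.0 mg/kg in DMSO, or orally at 5.0 mg/kg in 2% HPMC, 1% Tween 80, pH 2.2 with HCl. Plasma levels of parent and of the 4/5 conversion products were followed over time. iv parameters and oral bioavailability were taken from these profiles.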

Data set [6] in a line: Oral bioavailability in rat at 5 mg/kg, po. The class given is ADME, organism-based. The settings on record: in vivo. The method in brief:
as §2

A short description of data set [7]: Volume of distribution at steady state in rat at 2 mg/kg, iv. The class given is ADME, organism-based. More on the design: dose 2 mg/kg, route intravenous. As to conditions: in vivo, read-out: Vdss. A digest of the protocol: as §2

In brackets after ≈: the same amount, converted by molar mass.

As usually defined, the bioavailability is dose-corrected exposure relative to a reference, in per cent. Lower therefore signals poor availability. The MRT is a mean duration of stay, worked out from the concentration-time curve. Broadly, the solubility is the dissolved amount per volume that the medium holds. A lower solubility goes with little dissolved substance. With `O=C(O)CCCCN1C2=C([C@H](c3ccc(Br)cc3)n3ncnc31)[C@@H](c1ccc(Br)cc1)Oc1ccccc12`, the Vd in data set [1] stood at 1.7 L/kg. This compound showed a bioavailability in data set [2] of 54%. In addition, the mean residence time MRT in data set [3] came out at 4.1 h. In data set [4], this compound came in with a solubility of 6.1 µg/mL (≈ 9.59 µM).
The corresponding values for `O=C(O)CN1C2=C([C@H](c3ccc(Br)cc3)n3ncnc31)[C@@H](c1ccc(Br)cc1)Oc1ccccc12` are 2.6 L/kg, 14%, 0.46 h and 132 µg/mL (≈ 222 µM).
`CN1C2=C([C@H](c3ccc(Br)cc3)n3ncnc31)[C@@H](c1ccc(Br)cc1)Oc1ccccc12` registered an MRT in data set [5] of 2.4 h. In data set [6], this compound returned a bioavailability of 23%. The compound further came in with a solubility in data set [4] below 1 µg/mL. The Vd in data set [7] was 9.9 L/kg.
